Results as given in ChEMBL document CHEMBL4665847, “Understanding the Metabolism of Proteolysis Targeting Chimeras (PROTACs): The Next Step toward Pharmaceutical Applications” (J Med Chem, 2020).

Key:
[1] = Metabolic stability in cryopreserved human hepatocytes assessed as N-dealkylation at 1 uM incubated for 4 hrs; type: ADME, cell-based, Hepatocyte
[2] = Metabolic stability in cryopreserved human hepatocytes assessed as aliphatic hydroxylation at 1 uM incubated for 4 hrs; type: ADME, cell-based, Hepatocyte
[3] = Metabolic stability in cryopreserved human hepatocytes assessed as dehydrogenation at 1 uM incubated for 4 hrs; type: ADME, cell-based, Hepatocyte
[4] = Metabolic stability in cryopreserved human hepatocytes assessed as amide hydrolysis at 1 uM incubated for 4 hrs; type: ADME, cell-based, Hepatocyte
[5] = Metabolic stability in cryopreserved human hepatocytes assessed as O-dealkylation at 1 uM incubated for 4 hrs; type: ADME, cell-based, Hepatocyte
[6] = Metabolic stability in cryopreserved human hepatocytes assessed as glucuronidation at 1 uM incubated for 4 hrs; type: ADME, cell-based, Hepatocyte
[7] = Metabolic stability in cryopreserved human hepatocytes assessed as aromatic hydroxylation at 1 uM incubated for 4 hrs; type: ADME, cell-based, Hepatocyte
[8] = Metabolic stability in cryopreserved human hepatocytes assessed as aliphatic carbonylation at 1 uM incubated for 4 hrs; type: ADME, cell-based, Hepatocyte
[9] = biological target: T1, Aldehyde oxidase (Homo sapiens, UniProt Q06278); assay: Metabolic stability in human liver cytosol assessed as AOX1 mediated drug metabolism by measuring amide hydrolysis at 1 uM incubated up to 90 mins in presence of hydralazine by LC-MS/MS analysis; type: ADME, subcellular; settings: 1.5 h
T1 sequence (Q06278 whole entry): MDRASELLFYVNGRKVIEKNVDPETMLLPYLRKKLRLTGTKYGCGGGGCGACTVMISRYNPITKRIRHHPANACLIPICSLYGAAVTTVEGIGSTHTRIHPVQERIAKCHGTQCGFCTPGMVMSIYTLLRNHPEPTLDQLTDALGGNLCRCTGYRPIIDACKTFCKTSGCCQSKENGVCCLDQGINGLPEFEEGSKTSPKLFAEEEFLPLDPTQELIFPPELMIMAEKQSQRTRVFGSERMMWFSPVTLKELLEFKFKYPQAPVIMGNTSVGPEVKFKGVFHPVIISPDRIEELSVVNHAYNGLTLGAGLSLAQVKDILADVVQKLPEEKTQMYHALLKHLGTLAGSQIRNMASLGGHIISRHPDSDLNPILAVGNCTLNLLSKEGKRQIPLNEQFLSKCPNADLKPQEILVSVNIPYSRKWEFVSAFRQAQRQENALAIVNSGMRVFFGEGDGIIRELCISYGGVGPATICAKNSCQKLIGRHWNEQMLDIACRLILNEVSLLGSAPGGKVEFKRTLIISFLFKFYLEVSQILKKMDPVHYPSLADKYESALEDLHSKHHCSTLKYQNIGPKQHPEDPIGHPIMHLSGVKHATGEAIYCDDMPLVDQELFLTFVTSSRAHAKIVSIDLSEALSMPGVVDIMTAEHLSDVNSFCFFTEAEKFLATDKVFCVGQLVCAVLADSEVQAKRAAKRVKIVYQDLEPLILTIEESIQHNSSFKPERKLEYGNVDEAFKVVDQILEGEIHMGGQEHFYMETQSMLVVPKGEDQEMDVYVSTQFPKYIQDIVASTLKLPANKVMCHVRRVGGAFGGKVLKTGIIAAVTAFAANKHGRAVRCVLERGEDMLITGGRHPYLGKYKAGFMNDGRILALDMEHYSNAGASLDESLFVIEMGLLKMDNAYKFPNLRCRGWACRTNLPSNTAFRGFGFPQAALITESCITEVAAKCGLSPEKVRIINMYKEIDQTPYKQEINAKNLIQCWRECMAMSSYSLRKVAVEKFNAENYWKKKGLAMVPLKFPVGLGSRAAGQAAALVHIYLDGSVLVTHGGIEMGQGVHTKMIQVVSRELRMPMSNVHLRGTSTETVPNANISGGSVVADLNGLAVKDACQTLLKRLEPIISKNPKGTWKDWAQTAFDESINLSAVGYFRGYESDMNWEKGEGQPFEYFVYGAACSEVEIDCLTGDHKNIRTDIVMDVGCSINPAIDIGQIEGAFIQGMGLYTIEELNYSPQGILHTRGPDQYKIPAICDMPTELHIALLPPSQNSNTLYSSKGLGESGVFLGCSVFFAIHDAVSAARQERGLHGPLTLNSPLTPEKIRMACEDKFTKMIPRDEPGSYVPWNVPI

[10] = biological target: T1, Aldehyde oxidase; assay: Metabolic stability in human liver cytosol assessed as AOX1 mediated drug metabolism by measuring hydroxylation at 1 uM incubated up to 90 mins in absence of hydralazine by LC-MS/MS analysis; type: ADME, subcellular; settings: 1.5 h
[11] = Stability of the compound in PBS at pH 7.4 assessed as compound degradation at 10 uM incubated for 12 hrs by LC-MS analysis; type: physicochemical; settings: buffer, pH 7.4, 12 h
In short: (§1)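 Nonenzymatic stability: 10 mM DMSO stock diluted to 10 μM in PBS, PBS/ACN (1:1), or DMSO; PBS/ACN-DMSO variant dried under nitrogen at 40 °C and redissolved in DMSO. Solutions kept in LC autosampler at 37 °C for 12 h; LC-MS injections at 0, 3, 6 and 12 h tracking remaining parent.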

[12] = Stability of the compound in PBS/ACN assessed as compound degradation at 10 uM measured after 3 hrs by LC-MS analysis; type: physicochemical; settings: buffer; in short: as §1
[13] = Stability of compound in PBS/ACN-DMSO assessed as compound degradation at 10 uM measured after 3 hrs by LC-MS analysis; type: physicochemical; settings: read-out: Drug degradation; in short: as §1
[14] = Stability of compound in DMSO at 10 uM incubated for 12 hrs by LC-MS analysis; type: physicochemical; in short: as §1

| SMILES | Drug metabolism [1] | Drug metabolism [2] | Drug metabolism [4] | Drug metabolism [5] | further results |
| --- | --- | --- | --- | --- | --- |
| Cc1sc2c(c1C)C(c1ccc(Cl)cc1)=N[C@@H](CC(=O)NCCCCCCCCNc1cccc3c1C(=O)N(C1CCC(=O)NC1=O)C3=O)c1nnc(C)n1-2 (some centres not stated) | Metabolite_Detected | Metabolite_Detected | – | – | Drug metabolism [3]: Metabolite_Detected |
| Cc1ncsc1-c1ccc([C@H](C)NC(=O)[C@@H]2C[C@@H](O)CN2C(=O)[C@@H](NC(=O)COCCOCCNC(=O)COc2c(-c3csc(N4CCOCC4)n3)ccc(F)c2F)C(C)(C)C)cc1 | – | – | Metabolite_Detected | Metabolite_Detected | Drug metabolism [3]: Metabolite_Detected; Drug metabolism [6]: Metabolite_Detected |
| Cc1ncsc1-c1ccc([C@H](C)NC(=O)[C@@H]2C[C@@H](O)CN2C(=O)[C@@H](N)C(C)(C)C)cc1 | Metabolite_Detected | Metabolite_Detected | – | – | Drug metabolism [7]: Metabolite_Detected; Drug metabolism [8]: Metabolite_Detected |
| Oc1c(-c2csc(N3CCOCC3)n2)ccc(F)c1F | – | Metabolite_Detected | – | Metabolite_Detected | Drug metabolism [6]: Metabolite_Detected |
| Cc1ncsc1-c1ccc([C@H](C)NC(=O)[C@@H]2C[C@@H](O)CN2C(=O)[C@@H](NC(=O)CCCCN(C)C(=O)COc2c(-c3csc(N4CCOCC4)n3)ccc(F)c2F)C(C)(C)C)cc1 | – | – | – | – | Drug metabolism [9]: Metabolite_Detected; Drug metabolism [10]: Metabolite_Detected |
| Cc1sc2c(c1C)C(c1ccc(Cl)cc1)=N[C@@H](CC(=O)NCCCCNC(=O)COc1cccc3c1C(=O)N(C1CCC(=O)NC1=O)C3=O)c1nnc(C)n1-2 (some centres not stated) | – | – | – | – | Stabilty [11]: Unstable; Stabilty [12]: Unstable; degraded at 3 h, 10 µM [13]: 10%; Stabilty [14]: Stable |
| O=C(COc1c(-c2csc(N3CCOCC3)n2)ccc(F)c1F)NCCOCCOCCNc1cccc2c1C(=O)N(C1CCC(=O)NC1=O)C2=O (configuration not stated) | Metabolite_Detected | – | Metabolite_Detected | Metabolite_Detected | – |
| Cc1ncsc1-c1ccc([C@H](C)NC(=O)[C@@H]2C[C@@H](O)CN2C(=O)[C@@H](NC(=O)CCCCNC(=O)COc2c(-c3csc(N4CCOCC4)n3)ccc(F)c2F)C(C)(C)C)cc1 | – | – | – | – | Drug metabolism [9]: Metabolite_Detected; Drug metabolism [10]: Metabolite_Detected |
| Nc1cccc2c1C(=O)N(C1CCC(=O)NC1=O)C2=O (configuration not stated) [POMALIDOMIDE] | – | – | Metabolite_Detected | – | – |
| O=C(COc1c(-c2csc(N3CCOCC3)n2)ccc(F)c1F)NCCCCCCCCNc1cccc2c1C(=O)N(C1CCC(=O)NC1=O)C2=O (configuration not stated) | Metabolite_Detected | Metabolite_Detected | Metabolite_Detected | Metabolite_Detected | – |
| O=C(COc1cccc2c1C(=O)N(C1CCC(=O)NC1=O)C2=O)NCCCCCCCCNC(=O)COc1c(-c2csc(N3CCOCC3)n2)ccc(F)c1F (configuration not stated) | Metabolite_Detected | – | Metabolite_Detected | Metabolite_Detected | – |
| Cc1sc2c(c1C)C(c1ccc(Cl)cc1)=N[C@@H](CC(=O)O)c1nnc(C)n1-2 | – | Metabolite_Detected | – | – | – |
| O=C(COc1cccc2c1C(=O)N(C1CCC(=O)NC1=O)C2=O)NCCOCCOCCNC(=O)COc1c(-c2csc(N3CCOCC3)n2)ccc(F)c1F (configuration not stated) | – | Metabolite_Detected | Metabolite_Detected | Metabolite_Detected | – |
